Test results published in ChEMBL document CHEMBL1137497, “4-arylcyclohexylalanine analogs as potent, selective, and orally active inhibitors of dipeptidyl peptidase IV” (Bioorg Med Chem Lett, 2007).
Blank lines part the entries; values can stand above or below the compound they belong to.

How the values were obtained:
Dipeptidyl peptidase 8 = Dipeptidyl peptidase 8 (Homo sapiens, UniProt Q6V1X1); assay: Inhibition of human DPP8
[1] = Plasma clearance in rat at 1 mg/kg, iv or 2 mg/kg, po; format: ADME, organism-based
How it was run: (§1)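 Pharmacokinetic parameters derived by noncompartmental analysis.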

Mus musculus [2] = assay: Reduction in glucose excursion in mouse at 0.1 mg/kg, po administered 60 mins prior to dextrose challenge by oral glucose tolerance test; format: functional; parameters: scale not given: the % may be the effect or the level left
How it was run: (§2)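 Single oral dose given 60 min before an oral dextrose challenge. Blood glucose was monitored, and glucose excursion was expressed as percent reduction relative to vehicle-dosed controls.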

[3] = Oral bioavailability in rat at 2 mg/kg; format: ADME, organism-based; conditions: in vivo; how it was run: as §1
[4] = target: Voltage-gated inwardly rectifying potassium channel KCNH2 (Homo sapiens, UniProt Q12809); assay: Inhibition of human ERG
Dipeptidyl peptidase 9 = Dipeptidyl peptidase 9 (Homo sapiens, UniProt Q86TI2); assay: Inhibition of human DPP9
[5] = Plasma clearance in rat; format: ADME, organism-based
[6] = Oral bioavailability in rat; format: ADME, organism-based; conditions: in vivo
[7] = Half life in rat; format: ADME, organism-based; conditions: in vivo
[8] = Half life in dog at 0.5 mg/kg, po; format: ADME, organism-based, Canis lupus familiaris; parameters: dose 0.5 mg/kg, route oral; conditions: in vivo; how it was run: as §1
[9] = AUC in rhesus monkey at 2 mg/kg, po; format: ADME, organism-based, Macaca mulatta; parameters: dose 2 mg/kg, route oral; conditions: plasma; how it was run: as §1
[10] = Plasma clearance in rhesus monkey at 1 mg/kg, iv or 2 mg/kg, po; format: ADME, organism-based, Macaca mulatta; how it was run: as §1
[11] = Oral bioavailability in dog at 0.5 mg/kg; format: ADME, organism-based, Canis lupus familiaris; conditions: in vivo; how it was run: as §1
[12] = Cmax in rhesus monkey at 1 mg/kg, iv or 2 mg/kg, po; format: ADME, organism-based, Macaca mulatta; conditions: in vivo; how it was run: as §1
[13] = Oral bioavailability in rhesus monkey at 2 mg/kg; format: ADME, organism-based, Macaca mulatta; conditions: in vivo; how it was run: as §1
[14] = Half life in rhesus monkey at 1 mg/kg, iv or 2 mg/kg, po; format: ADME, organism-based, Macaca mulatta; conditions: in vivo; how it was run: as §1
[15] = Cmax in dog at 0.5 mg/kg, po; format: ADME, organism-based, Canis lupus familiaris; parameters: dose 0.5 mg/kg, route oral; conditions: in vivo; how it was run: as §1
[16] = Cmax in rat at 1 mg/kg, iv or 2 mg/kg, po; format: ADME, organism-based; conditions: in vivo; how it was run: as §1
[17] = AUC in rat at 2 mg/kg, po; format: ADME, organism-based; parameters: dose 2 mg/kg, route oral; conditions: plasma; how it was run: as §1
[18] = Half life in rat at 1 mg/kg, iv or 2 mg/kg, po; format: ADME, organism-based; conditions: in vivo; how it was run: as §1
Mus musculus [19] = assay: Reduction in glucose excursion in mouse at 0.03 mg/kg, po administered 60 mins prior to dextrose challenge by oral glucose tolerance test; format: functional; parameters: scale not given: the % may be the effect or the level left; how it was run: as §2
Canis familiaris = assay: AUC in dog at 0.5 mg/kg, po; format: ADME, organism-based, Canis lupus familiaris, Plasma; parameters: dose 0.5 mg/kg, route oral; conditions: in vivo; how it was run: as §1

Sequence of Dipeptidyl peptidase 8 (Q6V1X1 whole entry): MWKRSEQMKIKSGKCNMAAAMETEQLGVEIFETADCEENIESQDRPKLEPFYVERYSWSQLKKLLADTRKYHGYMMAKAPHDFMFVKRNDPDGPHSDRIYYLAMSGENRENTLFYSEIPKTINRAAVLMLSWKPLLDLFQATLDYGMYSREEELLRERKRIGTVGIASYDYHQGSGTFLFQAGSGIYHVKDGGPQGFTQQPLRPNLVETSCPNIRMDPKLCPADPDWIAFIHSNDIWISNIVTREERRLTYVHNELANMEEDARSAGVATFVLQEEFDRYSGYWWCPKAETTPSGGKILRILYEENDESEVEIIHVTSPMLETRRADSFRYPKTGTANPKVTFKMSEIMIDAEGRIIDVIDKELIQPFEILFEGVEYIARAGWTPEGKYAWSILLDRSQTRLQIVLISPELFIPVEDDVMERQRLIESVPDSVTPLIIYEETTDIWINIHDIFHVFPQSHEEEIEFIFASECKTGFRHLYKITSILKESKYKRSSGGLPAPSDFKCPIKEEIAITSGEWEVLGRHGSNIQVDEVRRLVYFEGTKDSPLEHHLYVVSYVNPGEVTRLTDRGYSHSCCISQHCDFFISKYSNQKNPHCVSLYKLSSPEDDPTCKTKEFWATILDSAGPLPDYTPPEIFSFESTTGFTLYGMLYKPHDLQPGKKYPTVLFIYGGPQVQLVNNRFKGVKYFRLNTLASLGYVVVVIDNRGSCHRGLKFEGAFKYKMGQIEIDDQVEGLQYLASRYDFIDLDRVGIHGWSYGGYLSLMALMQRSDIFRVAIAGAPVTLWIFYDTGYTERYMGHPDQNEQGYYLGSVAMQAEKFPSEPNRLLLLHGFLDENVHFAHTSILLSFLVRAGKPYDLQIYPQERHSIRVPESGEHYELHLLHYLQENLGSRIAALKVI
Sequence of Voltage-gated inwardly rectifying potassium channel KCNH2 (Q12809 whole entry): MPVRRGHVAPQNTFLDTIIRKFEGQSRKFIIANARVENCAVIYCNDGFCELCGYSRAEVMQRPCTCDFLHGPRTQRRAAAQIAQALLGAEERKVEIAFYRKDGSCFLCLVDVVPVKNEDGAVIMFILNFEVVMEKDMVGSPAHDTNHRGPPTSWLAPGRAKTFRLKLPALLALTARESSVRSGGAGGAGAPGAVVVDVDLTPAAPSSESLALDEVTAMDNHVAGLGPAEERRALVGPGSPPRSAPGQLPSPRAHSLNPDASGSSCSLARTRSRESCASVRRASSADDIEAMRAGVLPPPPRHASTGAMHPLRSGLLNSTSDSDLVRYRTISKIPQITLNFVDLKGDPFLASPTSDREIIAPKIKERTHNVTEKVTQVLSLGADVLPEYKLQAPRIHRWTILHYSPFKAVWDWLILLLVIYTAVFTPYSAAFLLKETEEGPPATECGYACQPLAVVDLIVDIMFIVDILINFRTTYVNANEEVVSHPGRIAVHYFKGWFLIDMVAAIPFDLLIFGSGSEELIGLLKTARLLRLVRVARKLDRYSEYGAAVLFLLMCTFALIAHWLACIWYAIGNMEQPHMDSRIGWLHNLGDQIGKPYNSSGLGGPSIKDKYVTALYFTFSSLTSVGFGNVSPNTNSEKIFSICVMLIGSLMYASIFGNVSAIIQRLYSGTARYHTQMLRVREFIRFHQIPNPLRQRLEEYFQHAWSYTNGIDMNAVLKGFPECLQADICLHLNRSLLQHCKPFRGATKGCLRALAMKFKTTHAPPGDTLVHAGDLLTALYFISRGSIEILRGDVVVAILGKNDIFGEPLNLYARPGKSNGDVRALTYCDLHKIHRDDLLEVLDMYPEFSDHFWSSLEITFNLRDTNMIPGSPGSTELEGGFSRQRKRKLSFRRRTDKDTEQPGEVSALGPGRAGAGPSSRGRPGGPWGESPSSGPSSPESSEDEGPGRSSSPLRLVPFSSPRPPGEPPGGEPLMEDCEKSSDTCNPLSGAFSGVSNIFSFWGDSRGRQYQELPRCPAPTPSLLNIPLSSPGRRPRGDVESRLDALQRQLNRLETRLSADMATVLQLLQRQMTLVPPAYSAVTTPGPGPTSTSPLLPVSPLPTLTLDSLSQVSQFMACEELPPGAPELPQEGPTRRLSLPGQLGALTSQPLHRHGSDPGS
Sequence of Dipeptidyl peptidase 9 (Q86TI2 whole entry): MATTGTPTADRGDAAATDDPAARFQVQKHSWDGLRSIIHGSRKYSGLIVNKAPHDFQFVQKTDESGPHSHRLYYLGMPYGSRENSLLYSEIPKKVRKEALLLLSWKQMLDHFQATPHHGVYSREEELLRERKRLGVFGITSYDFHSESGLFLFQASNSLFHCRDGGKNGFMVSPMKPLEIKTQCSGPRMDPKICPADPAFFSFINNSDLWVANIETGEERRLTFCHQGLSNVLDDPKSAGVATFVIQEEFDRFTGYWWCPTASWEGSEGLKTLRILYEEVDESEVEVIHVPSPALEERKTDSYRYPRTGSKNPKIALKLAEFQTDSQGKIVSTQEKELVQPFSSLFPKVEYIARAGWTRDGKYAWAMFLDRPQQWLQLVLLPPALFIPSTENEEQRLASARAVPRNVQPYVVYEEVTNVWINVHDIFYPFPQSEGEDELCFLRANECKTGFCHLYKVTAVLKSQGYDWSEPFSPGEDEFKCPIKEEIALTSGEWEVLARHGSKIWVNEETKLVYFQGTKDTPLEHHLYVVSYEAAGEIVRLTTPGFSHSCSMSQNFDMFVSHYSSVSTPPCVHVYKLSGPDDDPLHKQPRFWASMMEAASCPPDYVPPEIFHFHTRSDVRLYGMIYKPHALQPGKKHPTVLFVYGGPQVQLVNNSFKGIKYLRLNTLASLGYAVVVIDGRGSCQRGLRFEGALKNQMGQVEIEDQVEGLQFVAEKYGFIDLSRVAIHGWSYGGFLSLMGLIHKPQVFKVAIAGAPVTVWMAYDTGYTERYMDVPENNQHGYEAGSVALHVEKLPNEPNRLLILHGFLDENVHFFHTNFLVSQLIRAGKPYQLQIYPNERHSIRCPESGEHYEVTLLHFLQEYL

Compound: COc1cc([C@H]2CC[C@@H]([C@H](C(=O)N(C)C)[C@H](N)C(=O)N3CCC(F)(F)C3)CC2)nc(OC)n1
- IC50 (Dipeptidyl peptidase 8): > 100 µM

Compound: CN(C)C(=O)[C@@H](c1ccc(-c2ccc(F)cc2)cc1)[C@H](N)C(=O)N1CC[C@H](F)C1
- clearance [1]: 4.8 mL/min/kg
- Activity (Mus musculus [2]): 21%

Compound: C[C@@H](c1ccc(-c2ccc(F)cc2)cc1)[C@H](N)C(=O)N1CC[C@H](F)C1
- clearance [1]: 8.6 mL/min/kg
- bioavailability [3]: 85%

Compound: CN(C)C(=O)[C@@H](c1ccc(-c2ccc3ncnn3c2)cc1)[C@H](N)C(=O)N1CC[C@H](F)C1
- clearance [1]: 7 mL/min/kg

Compound: CC(=O)N[C@H]1CC[C@H]([C@H](C)[C@H](N)C(=O)N2CC[C@H](F)C2)CC1
- clearance [1]: 42 mL/min/kg
- Activity (Mus musculus [2]): 26%
- IC50 [4]: > 100 µM
- bioavailability [3]: 56%
- IC50 (Dipeptidyl peptidase 9): > 100 µM

More lines, main results first:

- IC50 (Dipeptidyl peptidase 8): > 100 µM
Compound: COc1cc([C@H]2CC[C@H]([C@H](C(=O)N(C)C)[C@H](N)C(=O)N3CCC(F)(F)C3)CC2)nc(OC)n1

- clearance [5]: 40 mL/min/kg
- bioavailability [6]: 98%
- half-life [7]: 174 min
Compound: CN(C)C(=O)[C@@H]([C@H]1CC[C@H](c2cccc3ncnn32)CC1)[C@H](N)C(=O)N1CCC(F)(F)C1

- bioavailability [6]: 31%
- half-life [7]: 32.4 min
Compound: CN(C)C(=O)[C@@H]([C@H]1CC[C@H](c2cccc3ncnn32)CC1)[C@H](N)C(=O)N1CC[C@H](F)C1

- half-life [8]: 234 min
- clearance [1]: 5.3 mL/min/kg
- AUC [9]: 6.5 µM·h
- clearance [10]: 5.6 mL/min/kg
- bioavailability [11]: 100%
- Cmax [12]: 2800 nM
- bioavailability [13]: 97%
- half-life [14]: 246 min
- Cmax [15]: 16 µM
- Cmax [16]: 3.3 µM
- AUC [17]: 4.4 µM·h
- half-life [18]: 246 min
- bioavailability [3]: 63%
- AUC (Canis familiaris): 46 µM·h
Compound: CN(C)C(=O)[C@@H]([C@H]1CC[C@H](c2ccc3ncnn3c2)CC1)[C@H](N)C(=O)N1CCC(F)(F)C1
- IC50 [4]: > 90 µM
- Activity (Mus musculus [19]): 23%
